This is an account of results in ChEMBL document CHEMBL2311400, “Synthesis and biological evaluation of 4-(aminomethyl)-1-hydroxypyrazole analogues of muscimol as γ-aminobutyric acid(a) receptor agonists” (J Med Chem, 2013).

The structures appear in SMILES notation.

Format in all cases: cell-based
Assay [1] has as its system TSA201. The assay is described as follows: Agonist activity at human GABAA alpha5beta2gamma2S receptor expressed in TSA201 cells after 1 min by FLIPR assay relative to GABA. The procedure, abridged: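 tsA201 cells transfected with 1 μg α (1, 2, 3 or 5), 1 μg β2 and 3 μg γ2S cDNA (Polyfect). Cells replated onto poly-D-lysine plates and assayed 16–24 h later. Loaded with FMP blue dye in Krebs buffer pH 7.4 for 30 min at 37 °C. Fluorescence (ex 530/em 560 nm) read before and up to 1 min after agonist addition. ΔFU concentration-response curves; duplicate, ≥3 experiments.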

The target of assay [2] is T1, GABA-A receptor; alpha-1/beta-2/gamma-2 (Homo sapiens, UniProt P14867+P18507+P47870).
T1 sequence (P14867 whole entry): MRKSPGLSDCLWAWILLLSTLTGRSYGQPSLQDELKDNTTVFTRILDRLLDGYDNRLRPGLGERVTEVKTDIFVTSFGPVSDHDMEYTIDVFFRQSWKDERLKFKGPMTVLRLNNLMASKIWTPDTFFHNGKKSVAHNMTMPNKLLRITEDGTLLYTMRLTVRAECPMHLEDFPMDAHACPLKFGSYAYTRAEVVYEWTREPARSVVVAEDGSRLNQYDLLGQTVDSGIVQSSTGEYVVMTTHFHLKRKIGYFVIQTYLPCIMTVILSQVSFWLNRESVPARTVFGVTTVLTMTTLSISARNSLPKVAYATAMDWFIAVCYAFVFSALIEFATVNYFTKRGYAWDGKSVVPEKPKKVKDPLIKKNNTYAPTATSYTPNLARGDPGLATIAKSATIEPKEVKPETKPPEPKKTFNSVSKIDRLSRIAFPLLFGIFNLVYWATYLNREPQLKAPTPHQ
T1 sequence (P47870 whole entry): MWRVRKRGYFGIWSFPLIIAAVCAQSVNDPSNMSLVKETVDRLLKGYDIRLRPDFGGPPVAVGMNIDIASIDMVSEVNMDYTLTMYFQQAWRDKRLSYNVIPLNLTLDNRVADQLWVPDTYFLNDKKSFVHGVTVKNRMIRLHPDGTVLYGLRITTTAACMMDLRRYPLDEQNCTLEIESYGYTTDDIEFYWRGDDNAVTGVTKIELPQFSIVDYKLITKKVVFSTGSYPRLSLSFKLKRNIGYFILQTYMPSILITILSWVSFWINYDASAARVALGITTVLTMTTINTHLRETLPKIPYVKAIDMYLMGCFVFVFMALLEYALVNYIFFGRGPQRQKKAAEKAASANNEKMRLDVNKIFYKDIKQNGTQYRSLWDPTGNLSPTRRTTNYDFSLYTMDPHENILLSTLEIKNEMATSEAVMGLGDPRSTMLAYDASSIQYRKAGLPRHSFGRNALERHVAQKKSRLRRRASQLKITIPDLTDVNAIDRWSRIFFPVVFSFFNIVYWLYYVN
T1 sequence (P18507 whole entry): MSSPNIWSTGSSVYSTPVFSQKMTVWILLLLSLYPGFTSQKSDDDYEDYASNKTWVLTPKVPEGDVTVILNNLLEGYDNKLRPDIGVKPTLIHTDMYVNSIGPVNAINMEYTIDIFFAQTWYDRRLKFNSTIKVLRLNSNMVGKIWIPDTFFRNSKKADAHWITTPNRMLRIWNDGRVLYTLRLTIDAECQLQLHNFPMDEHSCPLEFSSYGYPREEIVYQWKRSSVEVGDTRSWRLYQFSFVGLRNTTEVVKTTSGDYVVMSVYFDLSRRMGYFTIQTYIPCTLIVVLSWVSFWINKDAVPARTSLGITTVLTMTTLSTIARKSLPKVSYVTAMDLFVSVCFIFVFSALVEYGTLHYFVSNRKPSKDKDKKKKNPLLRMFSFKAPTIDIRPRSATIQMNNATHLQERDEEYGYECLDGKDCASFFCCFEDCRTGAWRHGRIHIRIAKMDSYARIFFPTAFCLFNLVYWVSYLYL
The experiment in a line: Agonist activity at human GABAA alpha1beta2gamma2S receptor expressed in HEK293 cells by patch clamp electrophysiology assay. On the technique in general: The patch-clamp technique gives a direct electrical read-out from membranes.

Assay [3] has as its target T2, GABA A receptor alpha-2/beta-2/gamma-2 (Homo sapiens, UniProt P18507+P47869+P47870).
T2 sequence (P47870 whole entry): T1 sequence (P47870 whole entry)
T2 sequence (P18507 whole entry): T1 sequence (P18507 whole entry)
T2 sequence (P47869 whole entry): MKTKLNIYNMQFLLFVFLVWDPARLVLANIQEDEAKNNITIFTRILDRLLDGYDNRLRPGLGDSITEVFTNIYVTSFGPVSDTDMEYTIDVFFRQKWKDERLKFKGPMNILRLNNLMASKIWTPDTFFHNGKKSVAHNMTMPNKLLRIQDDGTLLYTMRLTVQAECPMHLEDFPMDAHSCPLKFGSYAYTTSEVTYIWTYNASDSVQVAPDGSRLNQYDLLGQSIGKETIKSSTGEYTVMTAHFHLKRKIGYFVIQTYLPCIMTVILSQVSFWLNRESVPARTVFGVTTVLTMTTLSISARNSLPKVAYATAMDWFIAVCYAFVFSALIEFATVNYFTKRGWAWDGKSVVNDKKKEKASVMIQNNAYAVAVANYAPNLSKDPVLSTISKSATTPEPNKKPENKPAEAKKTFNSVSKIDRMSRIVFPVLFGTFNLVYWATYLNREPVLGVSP
The assay is described as follows: Agonist activity at human GABAA alpha2beta2gamma2S receptor expressed in TSA201 cells after 1 min by FLIPR assay. The procedure, abridged: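 tsA201 cells transfected with 1 μg α (1, 2, 3 or 5), 1 μg β2 and 3 μg γ2S cDNA (Polyfect). Cells replated onto poly-D-lysine plates and assayed 16–24 h later. Loaded with FMP blue dye in Krebs buffer pH 7.4 for 30 min at 37 °C.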

Assay [4] deals with Gamma-aminobutyric acid receptor subunit rho-1 (Homo sapiens, UniProt P24046). The experiment in a line: Agonist activity at human GABAA rho1 receptor expressed in HEK293 cells by patch clamp electrophysiology assay relative to GABA. The procedure, abridged:
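Human ρ1 (pCDNA3) co-transfected with a GFP plasmid into HEK 293 cells. Whole-cell voltage clamp at −60 mV, 40–72 h after transfection, room temperature (20–22 °C). Extracellular solution pH 7.35; intrapipette solution with KCl 140 mM, EGTA 10 mM, MgATP 2 mM, pH 7.3.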

Chain of Gamma-aminobutyric acid receptor subunit rho-1 (P24046 whole entry): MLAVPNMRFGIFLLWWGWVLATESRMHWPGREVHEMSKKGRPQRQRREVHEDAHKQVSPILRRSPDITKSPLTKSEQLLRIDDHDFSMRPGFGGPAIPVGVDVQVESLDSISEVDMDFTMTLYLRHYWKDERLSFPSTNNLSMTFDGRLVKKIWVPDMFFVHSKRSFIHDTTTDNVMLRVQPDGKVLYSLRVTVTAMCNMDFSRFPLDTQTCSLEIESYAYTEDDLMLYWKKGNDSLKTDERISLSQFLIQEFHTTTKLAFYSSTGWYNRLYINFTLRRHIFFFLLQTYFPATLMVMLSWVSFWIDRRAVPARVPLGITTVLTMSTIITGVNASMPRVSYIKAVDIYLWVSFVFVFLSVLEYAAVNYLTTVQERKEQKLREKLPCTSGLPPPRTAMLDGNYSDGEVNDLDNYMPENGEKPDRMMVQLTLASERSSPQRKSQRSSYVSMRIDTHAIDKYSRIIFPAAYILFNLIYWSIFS

Consider `NCc1cnn(O)c1`, for which the Rmax came to 77% in assay [1] and 70% in assay [4]. Moreover, the figures for the concentration giving a half-maximal response (EC50) in assay [2] and in assay [3] were 19 µM and 4.5 µM, respectively.
